aDG glyco up – alpha-DG glycosylation activation | 0.22% of 360,000 active | Pro5-aDG cells, alpha-DG glycosylation AlphaScreen (IIH6); 0% Pro5, 100% B10-LARGE cell signal | activation, % at 10 µM;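 active = activation of at least 8% versus controls, or a plate z-score of at least 8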;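 also: Pro5 are CHO cells carrying HIG-tagged alpha-DG that lacks glycosylation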
MPTP block – blocks calcium-induced mitochondrial swelling. inhibition, % at 10 µM. isolated mouse mitochondria, Ca2+ swelling absorbance, 30 min. 1.4% of 360,000 active. AID 602449;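 active = inhibition of 50% or more, scaled per plate between neutral and stimulator controls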;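 also: 0% = DMSO wells given calcium and 100% = 1 mM EGTA wells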
ADAM17 inh – inhibits human ADAM17; P78536; recombinant ADAM17, EDANS/DABCYL FRET peptide cleavage; inhibition, % at 6.95 µM; 0.83% of 370,000 active; AID 720648;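 active = inhibition above the mean of compounds lying between control limits plus 3 SD, set per campaign, cut at about 8.5% in these data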;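 also: 0% = DMSO-only wells as the low control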
ADAM10 inh – inhibitors of human ADAM10 | O14672 | recombinant ADAM10, EDANS/DABCYL FRET peptide cleavage, 3 h | inhibition, % at 7 µM | 0.62% of 370,000 active | AID 720582;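 active = inhibition above a per-campaign cutoff equal to the mean of compounds falling between control-based bounds plus 3 SD, cut at about 20% in these data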;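 also: 0% = DMSO wells while the 100% control is not disclosed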
Target sequence (O14672 214-748 limits assumed): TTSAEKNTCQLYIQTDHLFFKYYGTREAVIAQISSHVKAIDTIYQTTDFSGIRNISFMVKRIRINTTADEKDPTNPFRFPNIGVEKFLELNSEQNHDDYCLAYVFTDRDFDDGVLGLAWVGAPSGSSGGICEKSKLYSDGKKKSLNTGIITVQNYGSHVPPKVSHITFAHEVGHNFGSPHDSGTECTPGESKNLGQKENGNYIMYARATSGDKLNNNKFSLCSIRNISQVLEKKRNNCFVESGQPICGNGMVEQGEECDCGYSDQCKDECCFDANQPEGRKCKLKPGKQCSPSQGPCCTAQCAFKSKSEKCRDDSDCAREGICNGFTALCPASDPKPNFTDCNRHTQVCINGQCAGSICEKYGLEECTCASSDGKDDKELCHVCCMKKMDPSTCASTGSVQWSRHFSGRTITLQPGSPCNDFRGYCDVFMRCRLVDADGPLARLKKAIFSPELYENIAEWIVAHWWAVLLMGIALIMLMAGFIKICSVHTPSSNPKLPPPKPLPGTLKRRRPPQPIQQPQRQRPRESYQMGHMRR
V-ATPase pHluor – yeast V-ATPase proton transport regulation by pHLuorin | response, % at 10 µM | 0.37% of 350,000 active | S. cerevisiae, pHLuorin cytosolic pH fluorescence; in the data active = response mostly above about 7.3%, no sharp cut-off; inactive = mostly below about 5.4%; also: actives read high
Hep lipid drop – modulators of hepatic lipid droplet formation; AML12 mouse hepatocytes, oleate lipid droplets, BODIPY imaging; inhibition, % at 6.5 µM; 0.4% of 240,000 active; AID 1656;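 active = lipid droplet intensity inhibited by at least 50%, with more than 500 cells counted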
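Material: mouse AML12 hepatocyte cell line, fixed after treatment; Timing: compound with oleate, overnight; Technique: high-content imaging of BODIPY-stained droplets and DAPI nuclei; Probe or stimulus: oleate, 100 µM final; Dosing: compound at 6.5 µM only.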
MPTP counter – membrane potential counter-screen of mitochondrial pore inhibitors; inhibition, % at 10 µM; 78% of 5,000 active; isolated mitochondria, Rhodamine 123 fluorescence; shares compounds with MPTP block; in the data active = inhibition above about 22%;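 also: 0% = DMSO vehicle and 100% = positive control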
MPTP swell DR – dose response confirmation of mitochondrial permeability transition pore inhibitors; 58% of 780 active; AID 651561; IC50, µM; shares compounds with MPTP block; isolated mitochondria swelling, absorbance; in the data active = IC50 below about 20 µM
MPTP counter DR – MPTP inhibitor counter-screen activity, dose response; shares compounds with MPTP block; isolated mitochondria counterscreen, fluorescence read-out; IC50, µM; 49% of 780 active; AID 651564; in the data active = IC50 below about 80 µM
* = called active by the depositor. Only some compounds are listed: those with a hit (about 3.1% of all), similar ones and a draw of the others.

Results for C[C@H](CO)N1C[C@H](C)[C@@H](CN(C)C(=O)Nc2ccc(N3CCN(C)CC3)cc2)OCc2cnnn2CCCC1=O ?
aDG glyco up: 0.0; MPTP block: -0.2; ADAM17 inh: -0.8; ADAM10 inh: 8.2; V-ATPase pHluor: 0.0

Results for CCN(CC(=O)Nc1ccccc1OC)C(=O)c1ccc2[nH]c3c(c2c1)CC(C)CC3 (stereo unspecified) ?
aDG glyco up: -0.2; MPTP block: 0.2; ADAM17 inh: -2.7; ADAM10 inh: -18.4; V-ATPase pHluor: 2.3

Results for CC(=O)c1ccc([C@H](O)[C@H](C)C(=O)N(C)c2ccccc2)cc1 ?
ADAM17 inh: -3.2; ADAM10 inh: -2.3

How did O=c1oc2ccccc2c(Nc2cccc3ccccc23)c1[N+](=O)[O-] do in these assays?
aDG glyco up: 0.7; MPTP block: 66.8*; ADAM17 inh: -8.1; ADAM10 inh: -27.4; V-ATPase pHluor: -4.0; MPTP counter: 79.5*

What do the screens show for `CC(=O)Nc1ccc(Oc2ccccc2)cc1`?
aDG glyco up: -0.1; MPTP block: 1.7; ADAM17 inh: -4.2; ADAM10 inh: -0.4; V-ATPase pHluor: -0.2; Hep lipid drop: 0.7

How did Cc1cc(C(=O)Nc2ccc(N3CCCC3)c(Cl)c2)ccc1[N+](=O)[O-] do in these assays?
aDG glyco up: 1.2; MPTP block: 80.2*; ADAM17 inh: 8.2; ADAM10 inh: 18.4; V-ATPase pHluor: -2.1; Hep lipid drop: -4.6; MPTP counter: 85.9*

How did CCCN(CC1CC1)c1c2c(nc3ncnn13)CCCC2 do in these assays?
ADAM17 inh: 0.3; ADAM10 inh: -1.2

What do the screens show for `CC(C)(C)OC(=O)CNC(=O)c1[nH]cnc1C(=O)NCC(=O)OCc1ccccc1`?
aDG glyco up: -0.5; MPTP block: 0.0; ADAM17 inh: -0.4; ADAM10 inh: 5.9; V-ATPase pHluor: 5.5; Hep lipid drop: 5.9

What do the screens show for `COC(=O)c1ccc(CSc2ccccc2NC(=S)Nc2cccc(C(F)(F)F)c2)o1`?
aDG glyco up: 0.1; MPTP block: 86.3*; ADAM17 inh: -0.2; ADAM10 inh: 5.1; V-ATPase pHluor: 1.1; MPTP counter: 90.2*

What do the screens show for `COc1ccc(NC(=O)N(C)[C@H]2C[C@H]3c4[nH]c5c(-c6cccc(C)c6)cccc5c4CCN3C(=O)[C@H]2[C@H](C)O)cc1`?
ADAM17 inh: -38.6; ADAM10 inh: -129.3

How did O=C(NCCCc1ccccc1)Nc1cccc(Cl)c1 do in these assays?
aDG glyco up: 0.4; MPTP block: 70.1*; ADAM17 inh: 2.6; ADAM10 inh: 8.8; V-ATPase pHluor: 1.3; Hep lipid drop: -24.3; MPTP counter: 95.0*

How did CC(=O)c1ccc(NC(=S)N2CCC(Cc3ccccc3)CC2)cc1 do in these assays?
aDG glyco up: 0.3; MPTP block: 61.4*; ADAM17 inh: -2.0; ADAM10 inh: -3.3; V-ATPase pHluor: 4.3; Hep lipid drop: 6.4; MPTP counter: 43.5*

What do the screens show for `O=C(Cc1csc(NC(=O)Nc2ccc(Cl)cc2)n1)NC1CCCC1`?
aDG glyco up: 0.3; MPTP block: 94.3*; ADAM17 inh: 2.8; ADAM10 inh: 4.6; V-ATPase pHluor: 8.4; MPTP counter: 80.5*

How did Cc1ccc(S(=O)(=O)N2c3ccccc3C[C@H]2CCC(=O)c2ccccc2)cc1 do in these assays?
ADAM17 inh: -0.2; ADAM10 inh: -0.6

How did O=C(C1CCCCC1)N1CCN(c2ccnc3cc(Cl)ccc23)CC1 do in these assays?
aDG glyco up: 1.3; MPTP block: 83.1*; ADAM17 inh: -2.3; ADAM10 inh: 11.2; V-ATPase pHluor: -2.2; Hep lipid drop: 8.7; MPTP counter: 43.1*

How did CN(CC1CCN(CCc2cccc(C(F)(F)F)c2)CC1)C(=O)c1ccc(F)cc1 do in these assays?
aDG glyco up: 0.1; MPTP block: 3.5; ADAM17 inh: 0.0; ADAM10 inh: -0.2; V-ATPase pHluor: 6.3; Hep lipid drop: -0.9

How did Cc1ccc(-c2nnc(NC(=O)COc3ccc(F)cc3Cl)o2)cc1C do in these assays?
ADAM17 inh: -3.3; ADAM10 inh: -2.3

What do the screens show for `COc1ccc(OCCOc2ccc(S(=O)(=O)N3CCCC3)cc2[N+](=O)[O-])cc1`?
aDG glyco up: 0.0; MPTP block: -1.4; ADAM17 inh: 1.2; ADAM10 inh: 9.2; V-ATPase pHluor: -1.4

Compound activity (PubChem BioAssay)
